Results taken from publication PMC6045484 (ACS Omega, 2018).
Converted amounts (≈) assume the structure as drawn. “Also recorded” adds a separate entry of the source.

How the values were obtained:
P. falciparum (D6) = experiment: in vitro antimalarial activity, plasmodial LDH; format: cell-based, Plasmodium falciparum; settings: Plasmodium falciparum, D6, 72 h, read-out: P. falciparum (D6) IC50
P. falciparum (W2) = experiment: in vitro antimalarial activity, plasmodial LDH; format: cell-based, Plasmodium falciparum; settings: Plasmodium falciparum, W2, 72 h, read-out: P. falciparum (W2) IC50, CQ-resistant W2 strain, 72 h
Procedure, shortened: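 P. falciparum-infected erythrocytes (2% parasitemia, 2% hematocrit) in RPMI 1640 with 10% human serum and 60 μg/mL amikacin. Exposed to test compound dilutions for 72 h at 37 °C under 90% N2/5% O2/5% CO2. LDH measured with Malstat reagent (30 min, room temperature), then NBT/PES for 1 h in the dark, stopped with 5% acetic acid, read at 650 nm. IC50 from dose-response curves.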

[1] = system: SK-MEL, KB, BT-549, SK-OV-3, VERO and LLC-PK1 cells; experiment: cytotoxicity, neutral red uptake assay; format: cell-based, mammalian; settings: highest test concentration 4760 ng/mL
Procedure, shortened: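 Cells seeded at 25 000/well and allowed 24 h to reach confluence. Test compound was then added and incubated 48 h. Viable cells were counted by a modified neutral red uptake method. The panel was four human cancer lines and two noncancerous mammalian kidney lines. Doxorubicin served as positive control and DMSO as negative control.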

[2] = system: P. berghei (sensitive strain); experiment: blood-schizontocidal activity against P. berghei infection in mice; format: in vivo, Plasmodium berghei; settings: Swiss mice
Procedure, shortened: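 Swiss mice of either sex (about 15–20 g, same age), six per group, inoculated intraperitoneally on day 0 with 1 × 10^7 infected erythrocytes from a donor mouse. Oral test compound at 100, 50, 25 or 10 mg/kg, CQ diphosphate (10 mg/kg/day × 4) or vehicle started 4 h later, on D0 to D+3. Giemsa tail-blood smears on D+4 and D+7. Curative: parasites eliminated, no relapse, all mice surviving to D+60.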

C. albicans ATCC90028 = experiment: in vitro antifungal activity; format: cell-based, Candida albicans; settings: Candida albicans; for IC50: ATCC90028, read-out: C. albicans IC50; for MFC: ATCC90028, read-out: C. albicans MFC; for MIC: ATCC90028, read-out: C. albicans MIC
Procedure, shortened: (§1)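 Modified NCCLS broth method in Sabouraud dextrose. Inoculum set by OD630 to 1.5 × 10^3 CFU/mL. Test compound serially diluted in 20% DMSO/saline, duplicate wells, up to 20 μg/mL. Incubated 70–74 h at 35 °C; 530 nm read before and after. IC50 is 50% growth inhibition; MIC is no detectable growth. MFC from clear wells subcultured on agar. Amphotericin B control.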

C. neoformans ATCC90113 = experiment: in vitro antifungal activity; format: cell-based, Cryptococcus neoformans; settings: Cryptococcus neoformans; for IC50: ATCC90113, read-out: C. neoformans IC50; for MFC: ATCC90113, read-out: C. neoformans MFC; for MIC: ATCC90113, read-out: C. neoformans MIC
Procedure, shortened: as §1

A. fumigatus ATCC 90906 = experiment: in vitro antifungal activity; format: cell-based, Aspergillus fumigatus; settings: Aspergillus fumigatus; for IC50: ATCC90906, read-out: A. fumigatus IC50; for MFC: ATCC90906, read-out: A. fumigatus MFC; for MIC: ATCC90906, read-out: A. fumigatus MIC
Procedure, shortened: as §1

SA (ATCC29213) = experiment: in vitro antibacterial activity; format: cell-based; settings: Staphylococcus aureus; for IC50: ATCC29213, read-out: IC50 (concentration that affords 50% growth inhibition), SA; for MBC: ATCC29213, read-out: MBC (minimum bactericidal concentration), SA; for MIC: ATCC29213, read-out: MIC, SA
Procedure, shortened: (§2)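 Test compound serially diluted in 20% DMSO/saline and plated in duplicate, up to 20 μg/mL. Inoculum in cation-adjusted Mueller–Hinton broth, pH 7.3, set by OD630 to 5 × 10^5 CFU/mL. Incubated 16–20 h at 35 °C; 530 nm read before and after. IC50 is 50% growth inhibition; MIC is no detectable growth. MBC from clear wells subcultured on agar. Ciprofloxacin control.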

MRSA (ATCC33591) = experiment: in vitro antibacterial activity; format: cell-based, methicillin-resistant Staphylococcus aureus; settings: Staphylococcus aureus, ATCC33591|MRSA, read-out: MIC, MRSA
Procedure, shortened: as §2

[3] = system: M. intracellulare (ATCC23068); experiment: in vitro antibacterial activity, modified alamarBlue procedure; format: cell-based, Mycobacterium intracellulare; settings: Mycobacterium intracellulare; for IC50: ATCC23068, read-out: IC50 (concentration that affords 50% growth inhibition), M. intracellulare; for MBC: ATCC23068, read-out: MBC (minimum bactericidal concentration), M. intracellulare; for MIC: ATCC23068, read-out: MIC, M. intracellulare
Procedure, shortened: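 Modified alamarBlue microplate method. Test compound serially diluted in 20% DMSO/saline, duplicate wells, up to 20 μg/mL. Inoculum 2.0 × 10^6 CFU/mL in Middlebrook 7H9 with OADC, pH 7.3, containing 5% alamarBlue. Incubated 70–74 h at 37 °C, 10% CO2; fluorescence 544ex/590em read before and after. MIC: no blue-to-pink change. MBC by subculturing blue wells on agar. Ciprofloxacin control.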

[4] = system: L. donovani promastigotes; experiment: in vitro antileishmanial activity, alamarBlue assay; format: cell-based, Leishmania donovani; settings: Leishmania donovani, 48 h; for IC50: read-out: L. donovani IC50, promastigotes, 48 h; for IC90: read-out: L. donovani IC90, promastigotes, 48 h

Q: Which results are given for `CCCCCCOc1c(OC)cc(NC(C)CCCNC(=O)C(N)CCCCN)c2nc(C(C)(C)C)ccc12` (stereo not shown) [compound 99, 2,6-Diamino-N-(4-(2-tert-butyl-5-(hexyloxy)-6-methoxyquinolin-8-ylamino)-pentyl)hexanamide]?
A: IC50 (P. falciparum (D6)): 0.09 µg/mL (≈ 0.166 µM); IC50 (P. falciparum (W2)): 0.036 µg/mL (≈ 0.0662 µM); cytotoxicity CTX [1]: NC (NC, not cytotoxic up to 4760 ng/mL (4.76 μg/mL)); P. berghei blood-schizontocidal activity (mice cured/treated) ([2]; 25 mg/kg/day × 4, oral): inactive (0/6); P. berghei blood-schizontocidal activity (mice cured/treated) ([2]; 50 mg/kg/day × 4, oral): suppressive activity; also recorded: active (3/6); P. berghei blood-schizontocidal activity (mice cured/treated) ([2]; 100 mg/kg/day × 4, oral): 100% cure and curative (6/6); IC50 (C. albicans ATCC90028): > 20 µg/mL; MFC (C. albicans ATCC90028): > 20 µg/mL; MIC (C. albicans ATCC90028): > 20 µg/mL; IC50 (C. neoformans ATCC90113): 18.6 µg/mL (≈ 34.3 µM); MFC (C. neoformans ATCC90113): > 20 µg/mL; MIC (C. neoformans ATCC90113): > 20 µg/mL; IC50 (A. fumigatus ATCC 90906): > 20 µg/mL; MFC (A. fumigatus ATCC 90906): > 20 µg/mL; MIC (A. fumigatus ATCC 90906): > 20 µg/mL; IC50 (SA (ATCC29213)): > 20 µg/mL; MBC (SA (ATCC29213)): > 20 µg/mL; MIC (SA (ATCC29213)): > 20 µg/mL; MIC (MRSA (ATCC33591)): > 20 µg/mL; IC50 [3]: > 20 µg/mL; MBC [3]: > 20 µg/mL; MIC [3]: > 20 µg/mL

Q: Which results are given for `CCCCCOc1c(OC)cc(NC(C)CCCNC(=O)C(N)Cc2ccccc2)c2nc(C(C)(C)C)ccc12` (stereo not shown) [compound 97, 2-Amino-N-(4-(2-tert-butyl-6-methoxy-5-(pentyloxy)quinolin-8-ylamino)pentyl)-3-phenylpropanamide]?
A: IC50 (P. falciparum (D6)): 2.5 µg/mL (≈ 4.56 µM); IC50 (P. falciparum (W2)): 1.3 µg/mL (≈ 2.37 µM); cytotoxicity CTX [1]: NC (NC, not cytotoxic up to 4760 ng/mL (4.76 μg/mL)); IC50 [4]: 4 µg/mL (≈ 7.29 µM); IC90 [4]: 6.5 µg/mL (≈ 11.8 µM); IC50 (C. albicans ATCC90028): > 20 µg/mL; MFC (C. albicans ATCC90028): > 20 µg/mL; MIC (C. albicans ATCC90028): > 20 µg/mL; IC50 (C. neoformans ATCC90113): 2.29 µg/mL (≈ 4.17 µM); MFC (C. neoformans ATCC90113): 2.5 µg/mL (≈ 4.56 µM); MIC (C. neoformans ATCC90113): 2.5 µg/mL (≈ 4.56 µM); IC50 (A. fumigatus ATCC 90906): > 20 µg/mL; MFC (A. fumigatus ATCC 90906): > 20 µg/mL; MIC (A. fumigatus ATCC 90906): > 20 µg/mL; IC50 (SA (ATCC29213)): 5.81 µg/mL (≈ 10.6 µM); MBC (SA (ATCC29213)): > 20 µg/mL; MIC (SA (ATCC29213)): 10 µg/mL (≈ 18.2 µM); MIC (MRSA (ATCC33591)): 20 µg/mL (≈ 36.4 µM); IC50 [3]: 14.9 µg/mL (≈ 27.2 µM); MBC [3]: > 20 µg/mL; MIC [3]: > 20 µg/mL

Q: Which IC50 (P. falciparum (D6)) does the source give for `CCCCCCOc1c(OC)cc(NC(C)CCCNC(=O)C(N)Cc2ccccc2)c2nc(C(C)(C)C)ccc12` (stereo not shown) [compound 106, 2-Amino-N-(4-(2-tert-butyl-5-(hexyloxy)-6-methoxyquinolin-8-ylamino)pentyl)-3-phenylpropanamide] here?
A: > 4.76 µg/mL

Q: And the IC50 (P. falciparum (W2))?
A: > 4.76 µg/mL

Q: And the “cytotoxicity CTX” value [1]?
A: NC (NC, not cytotoxic up to 4760 ng/mL (4.76 μg/mL))

Q: And the IC50 [4]?
A: 9.89 µg/mL (≈ 17.6 µM)

Q: What about the IC90 [4] of the same compound?
A: > 40 µg/mL

Q: And the IC50 (C. albicans ATCC90028)?
A: > 20 µg/mL

Q: What about the MFC (C. albicans ATCC90028) of the same compound?
A: > 20 µg/mL

Q: And the MIC (C. albicans ATCC90028)?
A: > 20 µg/mL

Q: What about the IC50 (C. neoformans ATCC90113) of the same compound?
A: 9.83 µg/mL (≈ 17.5 µM)

Q: What about the MFC (C. neoformans ATCC90113) of the same compound?
A: 20 µg/mL (≈ 35.5 µM)

Q: What about the MIC (C. neoformans ATCC90113) of the same compound?
A: 20 µg/mL (≈ 35.5 µM)

Q: What about the IC50 (A. fumigatus ATCC 90906) of the same compound?
A: > 20 µg/mL

Q: And the MFC (A. fumigatus ATCC 90906)?
A: > 20 µg/mL

Q: What about the MIC (A. fumigatus ATCC 90906) of the same compound?
A: > 20 µg/mL

Q: And the IC50 (SA (ATCC29213))?
A: 10.7 µg/mL (≈ 19 µM)

Q: And the MBC (SA (ATCC29213))?
A: > 20 µg/mL

Q: What about the MIC (SA (ATCC29213)) of the same compound?
A: 20 µg/mL (≈ 35.5 µM)

Q: What about the MIC (MRSA (ATCC33591)) of the same compound?
A: 20 µg/mL (≈ 35.5 µM)

Q: And the IC50 [3]?
A: 18.1 µg/mL (≈ 32.1 µM)

Q: What about the MBC [3] of the same compound?
A: > 20 µg/mL

Q: What about the MIC [3] of the same compound?
A: > 20 µg/mL

Q: Which results are given for `CCCCCCCCOc1c(OC)cc(NC(C)CCCNC(=O)C(N)CCSC)c2nc(C(C)(C)C)ccc12` (stereo not shown) [compound 120, 2-Amino-N-(4-(2-tert-butyl-6-methoxy-5-(octyloxy)quinolin-8-ylamino)pentyl)-4-(methylthio)butanamide]?
A: IC50 (P. falciparum (D6)): 0.16 µg/mL (≈ 0.278 µM); IC50 (P. falciparum (W2)): 0.15 µg/mL (≈ 0.261 µM); cytotoxicity CTX [1]: NC (NC, not cytotoxic up to 4760 ng/mL (4.76 μg/mL)); IC50 [4]: 6.99 µg/mL (≈ 12.2 µM); IC90 [4]: 26.4 µg/mL (≈ 46 µM); IC50 (C. albicans ATCC90028): > 20 µg/mL; MFC (C. albicans ATCC90028): > 20 µg/mL; MIC (C. albicans ATCC90028): > 20 µg/mL; IC50 (C. neoformans ATCC90113): 2.74 µg/mL (≈ 4.77 µM); MFC (C. neoformans ATCC90113): 5 µg/mL (≈ 8.7 µM); MIC (C. neoformans ATCC90113): 5 µg/mL (≈ 8.7 µM); IC50 (A. fumigatus ATCC 90906): > 20 µg/mL; MFC (A. fumigatus ATCC 90906): > 20 µg/mL; MIC (A. fumigatus ATCC 90906): > 20 µg/mL; IC50 (SA (ATCC29213)): 11.7 µg/mL (≈ 20.3 µM); MBC (SA (ATCC29213)): > 20 µg/mL; MIC (SA (ATCC29213)): 20 µg/mL (≈ 34.8 µM); MIC (MRSA (ATCC33591)): 20 µg/mL (≈ 34.8 µM); IC50 [3]: 20 µg/mL (≈ 34.8 µM); MBC [3]: > 20 µg/mL; MIC [3]: > 20 µg/mL
